Results on 13 compounds are retold here after ChEMBL document CHEMBL1121982 (J Med Chem, 1982).

Experiment [1] is described as follows: IC50 ratio measured as inhibitory potencies in mouse vas deferens and guinea pig ileum assays. It counts as functional.
Experiment [2] addresses T1, Delta-type opioid receptor (Mus musculus, UniProt P32300). The experiment in a line: Inhibitory potency against Opioid receptor delta 1 in the mouse vas deferens assay. It counts as functional, tissue-based. In short, it runs like this: (§1)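 Vasa deferentia were taken from adult male Swiss Webster albino mice (30-50 g) killed by cervical dislocation. Fat, connective tissue and the blood vessel were removed and semen was expressed. Contractions were recorded with a force transducer, and twitch-height reduction at several doses gave log dose-response curves.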

The target in experiment [3] is T2, Mu-type opioid receptor (Cavia porcellus, UniProt P97266). As to the kind of experiment: Inhibitory potency against mu receptor in guinea pig ileum assay. It counts as functional, tissue-based. In short, it runs like this: (§2)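 Guinea pig ileum bioassay. Twitch-height reduction at several doses gave log dose-response curves.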
For experiment [4], the target named is Mu-type opioid receptor (Cavia porcellus) (UniProt P97266). The experiment in a line: Sensitivity to naloxone against Opioid receptor mu 1 in the guinea pig ileum assay. It is filed as functional, tissue-based. In short, it runs like this:
(§3)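 Ke for naloxone as antagonist in the isolated tissue assay. It was derived from the ratio of agonist IC50 values measured with and without a fixed naloxone concentration.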

The target of experiment [5] is Delta-type opioid receptor (Mus musculus) (UniProt P32300). As to the kind of experiment: […] in mouse vas deferens assay for Opioid receptor delta 1. It counts as functional. In short, it runs like this:
as §3

Experiment [6] has as its target T1, Delta-type opioid receptor. The experiment in a line: Inhibitory potency against Opioid receptor delta 1 in mouse vas deferens assay. It counts as functional, tissue-based. In short, it runs like this: as §1
Experiment [7] has as its target T3, Mu-type opioid receptor (Rattus norvegicus, UniProt P33535). The experiment in a line: Inhibition of binding of [3H]naloxone to Opioid receptor mu 1 in the rat brain homogenate. It is filed as tissue-based.
Experiment [8] concerns the target T4, Delta-type opioid receptor (Rattus norvegicus, UniProt P33533). As to the kind of experiment: Inhibition of [3H][D-Ala2,D-Leu5]enkephalin binding to Opioid receptor delta 1 in the rat brain homogenate. It counts as tissue-based.
The target in experiment [9] is T4, Delta-type opioid receptor. As to the kind of experiment: Inhibition of binding of [3H][D-Ala2,D-Leu5]enkephalin to Opioid receptor delta 1 in the rat brain homogenate. It is filed as tissue-based.
Experiment [10] deals with Delta-type opioid receptor (Rattus norvegicus) (UniProt P33533). The experiment in a line: (§4) Ki ratio measured as the inhibitory effect against delta/mu receptor.
Experiment [11] addresses T2, Mu-type opioid receptor. As to the kind of experiment: Inhibitory potency against Opioid receptor mu 1 in the guinea pig ileum assay. It is filed as functional, tissue-based. In short, it runs like this:
as §2

Experiment [12] is described as follows: Ki ratio measured as inhibitory effect against delta and mu opioid receptors.
Experiment [13] addresses Mu-type opioid receptor (Mus musculus, UniProt P42866). As to the kind of experiment: Inhibitory potency against Opioid receptor mu 1 in mouse vas deferens assay. It is filed as functional, tissue-based. In short, it runs like this: as §1
Experiment [14] concerns the target Delta-type opioid receptor (Mus musculus) (UniProt P32300). Described as §4.
Experiment [15] shares this target. The experiment in a line: IC50 ratio measured as the inhibitory potencies of MVD/GPI.
Experiment [16] addresses T3, Mu-type opioid receptor. As to the kind of experiment: Inhibition of [3H]-naloxone binding to mu receptor in rat brain homogenate. It is filed as tissue-based.
The target of experiment [17] is Mu-type opioid receptor (Cavia porcellus) (UniProt P97266). The experiment in a line: Sensitivity to naloxone against mu receptor in guinea pig ileum assay. It counts as functional, tissue-based. The essentials: as §3
In experiment [18] the target is T4, Delta-type opioid receptor. The experiment in a line: Inhibition of binding of [3H][D-Ala2,D-Leu5]enkephalin to delta receptor in the rat brain homogenate. It is filed as tissue-based.
The target of experiment [19] is T3, Mu-type opioid receptor. As to the kind of experiment: Inhibition of [3H]naloxone binding to Opioid receptor mu 1 in rat brain homogenate. It is filed as tissue-based.

pIC50, pKi: −log10 of the molar value.

T2 sequence (P97266 whole entry): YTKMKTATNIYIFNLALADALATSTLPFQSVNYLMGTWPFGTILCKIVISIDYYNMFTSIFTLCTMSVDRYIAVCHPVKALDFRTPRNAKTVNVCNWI
Mu-type opioid receptor (Cavia porcellus), sequence (P97266 whole entry): as above
Delta-type opioid receptor (Rattus norvegicus), sequence (P33533 whole entry): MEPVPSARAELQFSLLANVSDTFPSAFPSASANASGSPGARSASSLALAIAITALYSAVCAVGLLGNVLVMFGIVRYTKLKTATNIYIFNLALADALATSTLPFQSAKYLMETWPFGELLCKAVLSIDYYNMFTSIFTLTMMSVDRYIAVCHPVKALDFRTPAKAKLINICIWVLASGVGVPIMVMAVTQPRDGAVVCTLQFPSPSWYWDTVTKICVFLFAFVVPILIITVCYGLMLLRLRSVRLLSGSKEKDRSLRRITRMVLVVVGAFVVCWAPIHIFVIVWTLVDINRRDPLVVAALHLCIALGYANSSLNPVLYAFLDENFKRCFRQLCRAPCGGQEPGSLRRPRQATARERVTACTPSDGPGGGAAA
T4 sequence (P33533 whole entry): as above
T3 sequence (P33535 whole entry): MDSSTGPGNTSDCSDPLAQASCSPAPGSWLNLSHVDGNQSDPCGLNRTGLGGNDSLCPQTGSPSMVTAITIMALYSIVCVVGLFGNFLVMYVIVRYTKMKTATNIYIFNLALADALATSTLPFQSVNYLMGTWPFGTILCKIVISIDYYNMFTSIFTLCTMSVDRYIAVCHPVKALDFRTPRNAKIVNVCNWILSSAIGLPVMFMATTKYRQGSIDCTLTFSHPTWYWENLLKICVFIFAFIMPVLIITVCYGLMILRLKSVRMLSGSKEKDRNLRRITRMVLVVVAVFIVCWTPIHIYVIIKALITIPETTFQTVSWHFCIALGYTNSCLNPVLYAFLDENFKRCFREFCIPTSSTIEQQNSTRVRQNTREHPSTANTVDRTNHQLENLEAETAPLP
Delta-type opioid receptor (Mus musculus), sequence (P32300 whole entry): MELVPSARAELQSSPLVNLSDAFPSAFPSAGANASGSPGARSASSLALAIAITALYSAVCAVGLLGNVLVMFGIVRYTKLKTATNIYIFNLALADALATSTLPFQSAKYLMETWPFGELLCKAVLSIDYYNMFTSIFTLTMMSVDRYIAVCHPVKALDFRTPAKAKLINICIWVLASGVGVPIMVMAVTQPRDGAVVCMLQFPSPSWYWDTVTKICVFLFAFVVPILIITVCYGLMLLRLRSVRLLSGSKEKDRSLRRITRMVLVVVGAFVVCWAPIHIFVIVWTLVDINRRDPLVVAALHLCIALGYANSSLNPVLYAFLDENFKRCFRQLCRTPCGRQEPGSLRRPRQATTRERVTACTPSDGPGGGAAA
T1 sequence (P32300 whole entry): as above
Mu-type opioid receptor (Mus musculus, UniProt P42866), sequence (P42866 whole entry): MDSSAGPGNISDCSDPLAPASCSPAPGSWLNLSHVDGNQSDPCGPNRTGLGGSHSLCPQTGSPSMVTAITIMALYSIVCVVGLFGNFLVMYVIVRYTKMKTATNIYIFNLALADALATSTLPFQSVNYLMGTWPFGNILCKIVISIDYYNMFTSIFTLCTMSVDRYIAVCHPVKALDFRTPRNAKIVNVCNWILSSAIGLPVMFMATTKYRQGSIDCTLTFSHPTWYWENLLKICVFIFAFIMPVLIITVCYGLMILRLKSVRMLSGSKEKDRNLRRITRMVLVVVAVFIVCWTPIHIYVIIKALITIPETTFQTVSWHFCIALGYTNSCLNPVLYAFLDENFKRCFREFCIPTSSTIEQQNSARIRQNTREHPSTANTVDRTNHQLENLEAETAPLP

Turning to `CC(=O)O.CC(C)C[C@@H]1NC(=O)[C@H](Cc2ccccc2)NC(=O)CNC(=O)[C@H](NC(=O)[C@@H](N)Cc2ccc(O)cc2)CCNC1=O`, in [1], the Ratio came to 5.77.

As a reminder, the pIC50 is the negative decadic logarithm of the IC50, by convention in mol/L. A higher pIC50 goes with a low IC50. On to `CC(C)C[C@H](NC(=O)[C@H](Cc1ccccc1)NC(=O)CNC(=O)[C@@H](C)NC(=O)[C@@H](N)Cc1ccc(O)cc1)C(N)=O`, for which the pIC50 is 8.08 in experiment [2] and 8.12 on Mu-type opioid receptor [3]. Further, the results for the Ke in experiment [4] and in experiment [5] were 0.401 nM and 2.36 nM, respectively.

In general, pKi refers to the Ki on a negative log10 scale, so that one unit is a factor of ten. Low values mean a high Ki, high ones a low Ki. As to `CC(=O)O.CC[C@@H](NC(=O)[C@@H](N)Cc1ccc(O)cc1)C(=O)NCC(=O)N[C@@H](Cc1ccccc1)C(=O)N[C@@H](CC(C)C)C(N)=O`, the negative-log IC50 (pIC50) in [6] is 7.34; at Mu-type opioid receptor [7], 8.00; in [9], 8.05; at Mu-type opioid receptor [11] it was 7.54. The pKi at Mu-type opioid receptor [7] is 8.25; in experiment [8], 8.39. Further, the Ke in experiment [4] was 0.181 nM; in [5], 1.5 nM. In addition, the Ratio turned out to be 0.72 in experiment [10] and 1.59 in experiment [1].

As to `CC(=O)O.CC(C)C[C@H]1NC(=O)[C@H](Cc2ccccc2)NC(=O)CNC(=O)[C@H](NC(=O)[C@@H](N)Cc2ccc(O)cc2)CCCCNC1=O`, the negative-log IC50 (pIC50) in [2] is 7.76; at Mu-type opioid receptor [7] it was 8.07; in [9] it was 7.32; against Mu-type opioid receptor [11] it was 8.62. The pKi was 8.33 at Mu-type opioid receptor [7] and 7.66 in [8]. Also, the results for the Ke in [4] and in experiment [5] were 0.553 nM and 2.37 nM, respectively. Further, the values for the Ratio in [1] and in experiment [12] were 7.32 and 4.59, respectively.

For `CC(C)C[C@@H]1NC(=O)[C@@H](Cc2ccccc2)NC(=O)CNC(=O)[C@H](NC(=O)[C@@H](N)Cc2ccc(O)cc2)CCNC1=O`, the Ke in experiment [4] was determined as 0.122 nM; in [5], 0.576 nM. For the same compound, the Ratio in [12] was determined as 8.33.

As for `CN1CC[C@]23CCCC[C@H]2[C@H]1Cc1ccc(O)cc13` [LEVORPHANOL], the Ke in experiment [4] worked out at 0.127 nM; in [5] it was 0.587 nM. In experiment [1], the Ratio is 16.4. The pIC50 against Mu-type opioid receptor [11] is 7.77; against Mu-type opioid receptor [13], 6.56.

In the case of `CC(=O)O.N[C@@H](Cc1ccc(O)cc1)C(=O)N[C@@H]1CCCCNC(=O)[C@H](Cc2ccccc2)NC(=O)CNC1=O`, the pIC50 is 7.47 in experiment [2], 8.25 on Mu-type opioid receptor [7], 7.01 in [9] and 8.15 against Mu-type opioid receptor [11]. Moreover, the pKi at Mu-type opioid receptor [7] is 8.51; in [9], 7.35. Further, the Ke in experiment [4] is 0.875 nM; in experiment [5], 0.606 nM. Besides, the results for the Ratio in [1] and in [12] were 4.77 and 14.4, respectively.

As to `CC(C)C[C@@H]1NC(=O)[C@H](Cc2ccccc2)NC(=O)CNC(=O)[C@H](NC(=O)[C@@H](N)Cc2ccc(O)cc2)CCCCNC1=O`, the pIC50 in experiment [6] was 6.85; on Mu-type opioid receptor [7], 7.65; in [9], 7.49; on Mu-type opioid receptor [11], 8.32. In addition, the pKi at Mu-type opioid receptor [7] was 7.91; in experiment [8], 7.84. The Ke is 0.416 nM in [4] and 0.36 nM in experiment [5]. Further, the Ratio in [14] amounted to 1.18; in experiment [15], 29.4.

With `CC(C)C[C@@H]1NC(=O)[C@H](Cc2ccccc2)NC(=O)CNC(=O)[C@H](NC(=O)[C@@H](N)Cc2ccc(O)cc2)CCCNC1=O`, the pKi on Mu-type opioid receptor [7] was 7.50; in [8], 7.00. Also, the pIC50 at Mu-type opioid receptor [16] was 7.25; in experiment [9] it was 6.66; on Mu-type opioid receptor [11], 7.32. The results for the Ke in [17] and in [5] were 0.671 nM and 0.216 nM, respectively. The figures for the Ratio in [14] and in [15] were 3.18 and 9.9, respectively.

For the compound `CC(=O)O.CC(C)C[C@@H]1NC(=O)[C@H](Cc2ccccc2)NC(=O)CNC(=O)[C@H](NC(=O)[C@@H](N)Cc2ccc(O)cc2)CNC1=O`, the pIC50 in experiment [2] was 7.14; at Mu-type opioid receptor [7] it was 7.02; in experiment [18], 6.93; against Mu-type opioid receptor [11], 7.63. Besides, the pKi (in experiment [8]; at Mu-type opioid receptor [19]) was 7.27 in each case. Further, the Ke in experiment [4] was 0.275 nM; in experiment [5], 0.387 nM. Also, the Ratio turned out to be 3.12 in experiment [1] and 1.01 in [12].

As to `CC(=O)O.CCC[C@@H](NC(=O)[C@@H](N)Cc1ccc(O)cc1)C(=O)NCC(=O)N[C@@H](Cc1ccccc1)C(=O)N[C@@H](CC(C)C)C(N)=O`, the pIC50 was 7.68 in experiment [2], 8.23 on Mu-type opioid receptor [7], 8.17 in experiment [9] and 7.63 at Mu-type opioid receptor [11]. Besides, the pKi on Mu-type opioid receptor [7] is 8.49; in experiment [8], 8.51. In addition, the Ke was determined as 0.227 nM in [4] and 3.52 nM in experiment [5]. For the same compound, the Ratio in experiment [10] came out at 0.95; in experiment [1] it was 0.905.

As for `CC(=O)O.CCCC[C@@H](NC(=O)[C@@H](N)Cc1ccc(O)cc1)C(=O)NCC(=O)N[C@@H](Cc1ccccc1)C(=O)N[C@@H](CC(C)C)C(N)=O`, the pIC50 in [2] is 7.60; on Mu-type opioid receptor [7] it was 8.39; in experiment [9], 8.02; on Mu-type opioid receptor [11], 7.61. Further, the pKi on Mu-type opioid receptor [7] was 8.64; in experiment [8], 8.36. Also, the figures for the Ke in experiment [4] and in experiment [5] were 0.729 nM and 3.19 nM, respectively. For the same compound, the Ratio in experiment [10] amounted to 1.92; in experiment [1], 1.02.

Take `CC(C)C[C@@H]1NC(=O)[C@H](Cc2ccccc2)NC(=O)CNC(=O)[C@H](NC(=O)[C@@H](N)Cc2ccc(O)cc2)CCNC1=O`: the pIC50 is 7.09 in experiment [2], 7.60 at Mu-type opioid receptor [7], 6.60 in experiment [9] and 7.85 against Mu-type opioid receptor [11]. Also, the negative-log Ki (pKi) at Mu-type opioid receptor [7] was 7.86; in [8] it was 6.94.
